Converted amounts (≈) assume the structure as drawn.
Experiments:
Escherichia coli [1] = assay: Minimum inhibitory concentration against Escherichia coli (H560); format: functional
In short: (§1)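 MICs were determined by standard microtitration against a panel of 11 bacterial strains. Aqueous stock solutions were prepared with 0.1 N sodium or potassium hydroxide.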

Pseudomonas aeruginosa = assay: Minimum inhibitory concentration against Pseudomonas aeruginosa. (UI-18); format: functional; in short: as §1
Klebsiella pneumoniae = assay: Minimum inhibitory concentration against Klebsiella pneumoniae (MGH-2); format: functional; in short: as §1
Staphylococcus aureus [2] = assay: Minimum inhibitory concentration against Staphylococcus aureus (H-228).; format: functional; in short: as §1
Enterobacter = assay: Minimum inhibitory concentration against gram-negative enterobacteriaceae.; format: functional
In short: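 This value is the geometric mean of microtitration MICs for the Gram-negative Enterobacteriaceae strains in the 11-organism panel. Aqueous stocks were prepared in 0.1 N sodium or potassium hydroxide.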

Enterobacter cloacae = assay: Minimum inhibitory concentration against Enterobacter cloacae. (MA2446).; format: functional
Streptococcus pneumoniae = assay: Minimum inhibitory concentration against Streptococcus pneumoniae (SV-1).; format: functional; in short: as §1
Staphylococcus aureus [3] = assay: Minimum inhibitory concentration against Staphylococcus aureus (UC76).; format: functional; in short: as §1
[4] = target: DNA gyrase (Escherichia coli) (UniProt P0AES6+P0AES4); assay: Concentration required for 50% inhibition of gyrase.; format: protein-complex assay
In short: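 DNA gyrase inhibition: the drug concentration (µg/mL) giving 50% inhibition (I50) was recorded, along with the lowest concentration inducing gyrase-mediated DNA cleavage. Data come from duplicate experiments with ±50% reproducibility.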

Enterococcus faecalis = assay: Minimum inhibitory concentration against Streptococcus faecalis (MGH-2).; format: functional; in short: as §1
Streptococcus pyogenes = assay: Minimum inhibitory concentration against Streptococcus pyogenes (C203).; format: functional; in short: as §1
Providencia rettgeri = assay: Minimum inhibitory concentration against Providencia rettgeri. (M1771); format: functional; in short: as §1
Escherichia coli [5] = assay: Minimum inhibitory concentration against Escherichia coli (vogel); format: functional; in short: as §1
Mus musculus [6] = assay: In vivo activity against Pseudomonas aeruginosa (sc); format: functional; settings: read-out: PD50
In short: (§2)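 Median protective dose (PD50, mg/kg) measured in acute, lethal, systemic infections in female Charles River CD-1 mice. A single dose of compound was given at the time of bacterial challenge. Aqueous stock solutions were made with 0.1 N sodium or potassium hydroxide.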

Mus musculus [7] = assay: In vivo activity against Streptococcus pneumoniae (sc); format: functional; settings: read-out: PD50; in short: as §2
Mus musculus [8] = assay: In vivo activity against Streptococcus pyogenes (po); format: functional; settings: read-out: PD50; in short: as §2
Mus musculus [9] = assay: In vivo activity against Streptococcus pyogenes (sc); format: functional; settings: read-out: PD50; in short: as §2
Mus musculus [10] = assay: In vivo activity against Escherichia coli (po); format: functional; settings: read-out: PD50; in short: as §2
Mus musculus [11] = assay: In vivo activity against Pseudomonas aeruginosa (po); format: functional; settings: read-out: PD50; in short: as §2
Mus musculus [12] = assay: In vivo activity against Streptococcus pneumoniae (po); format: functional; settings: read-out: PD50; in short: as §2
Mus musculus [13] = assay: In vivo activity against Escherichia coli (sc); format: functional; settings: read-out: PD50; in short: as §2

| Structure (SMILES) | MIC (Escherichia coli [1]) [µg/mL] | MIC (Pseudomonas aeruginosa) [µg/mL] | MIC (Klebsiella pneumoniae) [µg/mL] | MIC (Staphylococcus aureus [2]) [µg/mL] | MIC (Enterobacter) [µg/mL] | MIC (Enterobacter cloacae) [µg/mL] | MIC (Streptococcus pneumoniae) [µg/mL] | MIC (Staphylococcus aureus [3]) [µg/mL] | IC50 [4] [µg/mL] | MIC (Enterococcus faecalis) [µg/mL] | MIC (Streptococcus pyogenes) [µg/mL] | MIC (Providencia rettgeri) [µg/mL] | MIC (Escherichia coli [5]) [µg/mL] | other results |
| --- | --- | --- | --- | --- | --- | --- | --- | --- | --- | --- | --- | --- | --- | --- |
| CCNCC1CCN(c2c(F)cc3c(=O)c(C(=O)O)cn(-c4ccccc4)c3c2F)C1 (configuration not stated) | 0.8 (≈ 1.87 µM) | 6.3 (≈ 14.7 µM) | 1.6 (≈ 3.74 µM) | 0.8 (≈ 1.87 µM) | 1.83 (≈ 4.28 µM) | 1.6 (≈ 3.74 µM) | 1.6 (≈ 3.74 µM) | 0.2 (≈ 0.468 µM) | 29 (≈ 67.8 µM) | 0.8 (≈ 1.87 µM) | 1.6 (≈ 3.74 µM) | 6.3 (≈ 14.7 µM) | 1.6 (≈ 3.74 µM) |  |
| CCNCC1CCN(c2c(F)cc3c(=O)c(C(=O)O)cn(CCF)c3c2F)C1 (configuration not stated) | 0.1 (≈ 0.252 µM) | 1.6 (≈ 4.03 µM) | 0.4 (≈ 1.01 µM) | 0.4 (≈ 1.01 µM) | 0.23 (≈ 0.579 µM) | 0.2 (≈ 0.503 µM) | 0.1 (≈ 0.252 µM) | 0.1 (≈ 0.252 µM) | 7.5 (≈ 18.9 µM) | 0.2 (≈ 0.503 µM) | 0.1 (≈ 0.252 µM) | 0.8 (≈ 2.01 µM) | 0.1 (≈ 0.252 µM) |  |
| CCNCC1CCN(c2c(F)cc3c(=O)c(C(=O)O)cn(C4CCC4)c3c2F)C1 (configuration not stated) | 0.1 (≈ 0.247 µM) | 3.1 (≈ 7.65 µM) | 0.4 (≈ 0.987 µM) | 0.1 (≈ 0.247 µM) | 0.4 (≈ 0.987 µM) | 0.4 (≈ 0.987 µM) | 0.1 (≈ 0.247 µM) | 0.05 (≈ 0.123 µM) | 26 (≈ 64.1 µM) | 0.2 (≈ 0.493 µM) | 0.2 (≈ 0.493 µM) | 3.1 (≈ 7.65 µM) | 0.2 (≈ 0.493 µM) |  |
| C=Cn1cc(C(=O)O)c(=O)c2cc(F)c(N3CCC(CNCC)C3)c(F)c21 (configuration not stated) | 0.1 (≈ 0.265 µM) | 1.6 (≈ 4.24 µM) | 0.4 (≈ 1.06 µM) | 0.4 (≈ 1.06 µM) | 0.3 (≈ 0.795 µM) | 0.2 (≈ 0.53 µM) | 0.2 (≈ 0.53 µM) | 0.1 (≈ 0.265 µM) | 2.9 (≈ 7.68 µM) | 0.4 (≈ 1.06 µM) | 0.1 (≈ 0.265 µM) | 1.6 (≈ 4.24 µM) | 0.2 (≈ 0.53 µM) |  |
| CN1CCN(c2c(F)cc3c(=O)c(C(=O)O)cn(CCF)c3c2F)CC1 [FLEROXACIN] | 0.1 (≈ 0.271 µM) | 1.6 (≈ 4.33 µM) | 0.2 (≈ 0.542 µM) | 0.8 (≈ 2.17 µM) | 0.2 (≈ 0.542 µM) | 0.2 (≈ 0.542 µM) | 6.3 (≈ 17.1 µM) | 0.2 (≈ 0.542 µM) |  | 3.1 (≈ 8.39 µM) | 6.3 (≈ 17.1 µM) | 0.4 (≈ 1.08 µM) | 0.2 (≈ 0.542 µM) |  |
| CNn1cc(C(=O)O)c(=O)c2cc(F)c(N3CCN(C)CC3)cc21 [AMIFLOXACIN] | 0.025 (≈ 0.0748 µM) | 0.8 (≈ 2.39 µM) | 0.2 (≈ 0.598 µM) | 1.6 (≈ 4.79 µM) | 0.1 (≈ 0.299 µM) |  | 12.5 (≈ 37.4 µM) | 0.4 (≈ 1.2 µM) |  | 3.1 (≈ 9.27 µM) | 12.5 (≈ 37.4 µM) | 0.2 (≈ 0.598 µM) | 0.1 (≈ 0.299 µM) |  |
| CCNCC1CCN(c2c(F)cc3c(=O)c(C(=O)O)cn(NC)c3c2F)C1 (configuration not stated) | 0.2 (≈ 0.526 µM) | 0.8 (≈ 2.1 µM) | 0.2 (≈ 0.526 µM) | 0.4 (≈ 1.05 µM) | 0.3 (≈ 0.789 µM) | 0.2 (≈ 0.526 µM) | 0.1 (≈ 0.263 µM) | 0.2 (≈ 0.526 µM) | 27 (≈ 71 µM) | 0.4 (≈ 1.05 µM) | 0.2 (≈ 0.526 µM) | 1.6 (≈ 4.21 µM) | 0.2 (≈ 0.526 µM) |  |
| CCNCC1CCN(c2c(F)cc3c(=O)c(C(=O)O)cn(C4(C)CC4)c3c2F)C1 (configuration not stated) | 1.6 (≈ 3.95 µM) | 3.1 (≈ 7.65 µM) | 0.8 (≈ 1.97 µM) | 0.4 (≈ 0.987 µM) | 1.38 (≈ 3.4 µM) | 3.1 (≈ 7.65 µM) | 0.8 (≈ 1.97 µM) | 0.1 (≈ 0.247 µM) | 6.3 (≈ 15.5 µM) | 0.2 (≈ 0.493 µM) | 0.8 (≈ 1.97 µM) | 1.6 (≈ 3.95 µM) | 0.8 (≈ 1.97 µM) |  |
| CCNCC1CCN(c2c(F)cc3c(=O)c(C(=O)O)cn(OC)c3c2F)C1 (configuration not stated) | 0.4 (≈ 1.05 µM) | 6.3 (≈ 16.5 µM) | 0.2 (≈ 0.524 µM) | 0.8 (≈ 2.1 µM) | 0.46 (≈ 1.21 µM) | 0.4 (≈ 1.05 µM) | 0.8 (≈ 2.1 µM) | 0.2 (≈ 0.524 µM) | 27 (≈ 70.8 µM) | 0.8 (≈ 2.1 µM) | 0.8 (≈ 2.1 µM) | 1.6 (≈ 4.2 µM) | 0.4 (≈ 1.05 µM) |  |
| CN1CCN(c2cc3c(cc2F)c(=O)c(C(=O)O)cn3-c2ccc(F)cc2)CC1 [DIFLOXACIN] | 0.05 (≈ 0.125 µM) | 0.8 (≈ 2 µM) | 0.4 (≈ 1 µM) | 1.6 (≈ 4.01 µM) | 0.4 (≈ 1 µM) | 0.8 (≈ 2 µM) | 1.6 (≈ 4.01 µM) | 0.4 (≈ 1 µM) |  | 3.1 (≈ 7.76 µM) | 1.6 (≈ 4.01 µM) | 1.6 (≈ 4.01 µM) | 0.4 (≈ 1 µM) | ED50 (Mus musculus [6]): 14 mg/kg; ED50 (Mus musculus [7]): 13 mg/kg; ED50 (Mus musculus [8]): 7 mg/kg; ED50 (Mus musculus [9]): 7 mg/kg; ED50 (Mus musculus [10]): 2 mg/kg; ED50 (Mus musculus [11]): 14 mg/kg; ED50 (Mus musculus [12]): 16 mg/kg; ED50 (Mus musculus [13]): 2 mg/kg |
| CCNCC1CCN(c2c(F)cc3c(=O)c(C(=O)O)cn(-c4ccc(F)cc4)c3c2F)C1 (configuration not stated) | 0.1 (≈ 0.224 µM) | 1.6 (≈ 3.59 µM) | 1.6 (≈ 3.59 µM) | 0.1 (≈ 0.224 µM) | 0.7 (≈ 1.57 µM) | 0.8 (≈ 1.8 µM) | 0.4 (≈ 0.898 µM) | 0.2 (≈ 0.449 µM) | 14 (≈ 31.4 µM) | 0.2 (≈ 0.449 µM) | 0.4 (≈ 0.898 µM) | 1.6 (≈ 3.59 µM) | 0.8 (≈ 1.8 µM) |  |
